Source: ChEMBL document CHEMBL4190188, “Neuroprotective Activity of Cerebrosides from Typhonium giganteum by Regulating Caspase-3 and Bax/Bcl-2 Signaling Pathways in PC12 Cells” (J Nat Prod, 2017)
pEC50: −log10 of the molar value. Calls of active or inactive are those of the source. The calls are words filed in the database; no cut-off is given here.

Columns and labels:
PC-12 [1] = assay: Neuroprotective activity against 12.5 mM glutamate-induced toxicity in rat PC12 cells assessed as cell viability at 10 uM after 24 hrs by MTT assay; type: functional, cell-based
In short: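 Concentration-response run in PC12 cells co-exposed 24 h to 12.5 mM glutamate and compound at 0.1, 1, 5, 10, 15 or 20 μM. Viability by MTT (4 h at 37 °C, formazan in DMSO, A570), relative to untreated control; mean ± SD, n = 6.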

PC-12 [2] = assay: Cytotoxicity against rat PC12 cells assessed as decrease in cell viability at 20 uM after 24 hrs by MTT assay; type: cell-based; settings: pc-12, 24 h
In short: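 PC12 cells grown in DMEM with 10% FBS at 37 °C and 5% CO2, seeded at 10 000 cells/well and cultured 24 h. Compound added at 20 μM without glutamate (DMSO stock at 1000× final). Then MTT (5 mg/mL stock) added for 4 h at 37 °C, formazan dissolved in DMSO, and A570 read. Viability given as % of untreated control.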

PC-12 [3] = assay: cells; settings: Rattus norvegicus, PC-12, 24 h
PC-12 [4] = assay: Neuroprotective activity against 12.5 mM glutamate-induced apoptosis in rat PC12 cells assessed as early apoptotic cells at 0.1 uM after 24 hrs by Annexin V-FITC/propidium iodide staining based flow cytometry (reference value: 1.04%); type: functional
PC-12 [5] = assay: Neuroprotective activity against 12.5 mM glutamate-induced apoptosis in rat PC12 cells assessed as late apoptotic cells at 0.1 uM after 24 hrs by Annexin V-FITC/propidium iodide staining based flow cytometry (reference value: 45.53%); type: functional
PC-12 [6] = assay: Neuroprotective activity against 12.5 mM glutamate-induced apoptosis in rat PC12 cells assessed as early apoptotic cells at 1 uM after 24 hrs by Annexin V-FITC/propidium iodide staining based flow cytometry (reference value: 1.04%); type: functional
PC-12 [7] = assay: Neuroprotective activity against 12.5 mM glutamate-induced apoptosis in rat PC12 cells assessed as late apoptotic cells at 1 uM after 24 hrs by Annexin V-FITC/propidium iodide staining based flow cytometry (reference value: 45.53%); type: functional
PC-12 [8] = assay: Neuroprotective activity against 12.5 mM glutamate-induced apoptosis in rat PC12 cells assessed as early apoptotic cells at 10 uM after 24 hrs by Annexin V-FITC/propidium iodide staining based flow cytometry (reference value: 1.04%); type: functional
PC-12 [9] = assay: Neuroprotective activity against 12.5 mM glutamate-induced apoptosis in rat PC12 cells assessed as late apoptotic cells at 10 uM after 24 hrs by Annexin V-FITC/propidium iodide staining based flow cytometry (reference value: 45.53%); type: functional
PC-12 [10] = assay: Induction of apoptosis in rat PC12 cells assessed as early apoptotic cells at 10 uM after 24 hrs by Annexin V-FITC/propidium iodide staining based flow cytometry (reference value: 1.04%); type: cell-based; settings: pc-12, 24 h
PC-12 [11] = assay: Induction of apoptosis in rat PC12 cells assessed as late apoptotic cells at 10 uM after 24 hrs by Annexin V-FITC/propidium iodide staining based flow cytometry (reference value: 45.53%); type: cell-based; settings: pc-12, 24 h
PC-12 [12] = assay: Neuroprotective activity against 12.5 mM glutamate-induced apoptosis in rat PC12 cells assessed as decrease in caspase 3 level after 24 hrs by chemiluminescence based Western blot analysis; type: functional, cell-based
In short: (§1)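 PC12 cells exposed 24 h to compound at 0.1, 1 or 10 μM, with or without 12.5 mM glutamate. Protein extracted in lysis buffer and quantified by BCA. Equal amounts run on 12% SDS-PAGE, blotted to nitrocellulose, blocked in 5% nonfat milk, then primary antibodies overnight at 4 °C and HRP secondaries. Cytochrome c measured in the cytosolic fraction. Mean ± SD, n = 3.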

PC-12 [13] = assay: Neuroprotective activity against 12.5 mM glutamate-induced apoptosis in rat PC12 cells assessed as decrease in caspase 9 level after 24 hrs by chemiluminescence based Western blot analysis; type: functional, cell-based; in short: as §1
PC-12 [14] = assay: Neuroprotective activity against 12.5 mM glutamate-induced apoptosis in rat PC12 cells assessed as increase in Bcl-2 level at 0.1 to 10 uM after 24 hrs by chemiluminescence based Western blot analysis; type: functional, cell-based; in short: as §1
PC-12 [15] = assay: Neuroprotective activity against 12.5 mM glutamate-induced apoptosis in rat PC12 cells assessed as decrease in Bax level at 0.1 to 10 uM after 24 hrs by chemiluminescence based Western blot analysis; type: functional, cell-based; in short: as §1
PC-12 [16] = assay: Neuroprotective activity against 12.5 mM glutamate-induced apoptosis in rat PC12 cells assessed as decrease in cytochrome c level at 0.1 to 10 uM after 24 hrs by chemiluminescence based Western blot analysis; type: functional, cell-based; in short: as §1
PC-12 [17] = assay: Neuroprotective activity against 12.5 mM glutamate-induced toxicity in rat PC12 cells assessed as cell viability at 0.1 uM after 24 hrs by MTT assay

SMILES	pEC50 (PC-12 [3])	Activity (PC-12 [1])	Activity (PC-12 [2])	also measured
CCCCCCCCC/C=C\CC/C=C/[C@@H](O)[C@H](CO[C@@H]1O[C@H](CO)[C@@H](O)[C@H](O)[C@H]1O)NC(=O)[C@H](O)CCCCCCCCCCCCCCCCCC	4.92	Active	Non-Toxic	
CCCCCCCCC/C=C\CC/C=C/[C@@H](O)[C@H](CO[C@@H]1O[C@H](CO)[C@@H](O)[C@H](O)[C@H]1O)NC(=O)[C@H](O)CCCCCCCCCCCCCCCCCCC	5.05	Active	Non-Toxic	
CC1=NN(c2ccccc2)C(=O)C1 [EDARAVONE]	5.04			
CCCCCCCCC/C=C/CC/C=C/[C@@H](O)[C@H](CO[C@@H]1O[C@H](CO)[C@@H](O)[C@H](O)[C@H]1O)NC(=O)[C@H](O)CCCCCCCCCCCCCC	4.53	Active	Non-Toxic	
CCCCCCCCC/C=C\CC/C=C/[C@@H](O)[C@H](CO[C@@H]1O[C@H](CO)[C@@H](O)[C@H](O)[C@H]1O)NC(=O)[C@H](O)CCCCCCCCCCCCCCCCCCCCCC	5.60	Active	Non-Toxic	Activity (PC-12 [4]): 1.79%; Activity (PC-12 [5]): 30.63%; Activity (PC-12 [6]): 1.2%; Activity (PC-12 [7]): 22.38%; Activity (PC-12 [8]): 1.02%; Activity (PC-12 [9]): 2.11%; Activity (PC-12 [10]): 0.62%; Activity (PC-12 [11]): 1.49%; Activity (PC-12 [12]): Dose-dependent effect; Activity (PC-12 [13]): Dose-dependent effect; Activity (PC-12 [14]): Active; Activity (PC-12 [15]): Active; Activity (PC-12 [16]): Active; Activity (PC-12 [17]): Active
CCCCCCCCC/C=C\CC/C=C/[C@@H](O)[C@H](CO[C@@H]1O[C@H](CO)[C@@H](O)[C@H](O)[C@H]1O)NC(=O)[C@H](O)CCCCCCCCCCCCCCCC	4.70	Active	Non-Toxic	
CCCCCCCCC/C=C/CC/C=C/[C@@H](O)[C@H](CO[C@@H]1O[C@H](CO)[C@@H](O)[C@H](O)[C@H]1O)NC(=O)[C@H](O)CCCCCCCCCCCCCCCCCCCCCC	5.57	Active	Non-Toxic	

More lines, in order of rising pEC50 (PC-12 [3]), values ahead:

pEC50 (PC-12 [3])	SMILES	Activity (PC-12 [1])	Activity (PC-12 [2])	also measured
4.57	CCCCCCCCC/C=C\CC/C=C/[C@@H](O)[C@H](CO[C@@H]1O[C@H](CO)[C@@H](O)[C@H](O)[C@H]1O)NC(=O)[C@H](O)CCCCCCCCCCCCCC	Active	Non-Toxic	
4.65	CCCCCCCCC/C=C/CC/C=C/[C@@H](O)[C@H](CO[C@@H]1O[C@H](CO)[C@@H](O)[C@H](O)[C@H]1O)NC(=O)[C@H](O)CCCCCCCCCCCCCCCC	Active	Non-Toxic	
4.91	CCCCCCCCC/C=C/CC/C=C/[C@@H](O)[C@H](CO[C@@H]1O[C@H](CO)[C@@H](O)[C@H](O)[C@H]1O)NC(=O)[C@H](O)CCCCCCCCCCCCCCCCCC	Active	Non-Toxic	
5.06	CCCCCCCCC/C=C/CC/C=C/[C@@H](O)[C@H](CO[C@@H]1O[C@H](CO)[C@@H](O)[C@H](O)[C@H]1O)NC(=O)[C@H](O)CCCCCCCCCCCCCCCCCCC	Active	Non-Toxic	
5.16	CCCCCCCCC/C=C/CC/C=C/[C@@H](O)[C@H](CO[C@@H]1O[C@H](CO)[C@@H](O)[C@H](O)[C@H]1O)NC(=O)[C@H](O)CCCCCCCCCCCCCCCCCCCC	Active	Non-Toxic	
5.18	CCCCCCCCC/C=C\CCC[C@@H](O)[C@@H](O)[C@H](CO[C@@H]1O[C@H](CO)[C@@H](O)[C@H](O)[C@H]1O)NC(=O)[C@H](O)CCCCCCCCCCCCCCCCCCCC	Active	Non-Toxic	
5.19	CCCCCCCCC/C=C\CC/C=C/[C@@H](O)[C@H](CO[C@@H]1O[C@H](CO)[C@@H](O)[C@H](O)[C@H]1O)NC(=O)[C@H](O)CCCCCCCCCCCCCCCCCCCC	Active	Non-Toxic	
